The structures appear in SMILES notation.

In data set [1] the test system is Mus musculus. Briefly: Percent protective effect was determined in mice using 849 rads for 30 min after (po) administration of 600 mg/kg. It counts as functional.
Data set [2] concerns Mus musculus. Put plainly: Percent protective effect was determined in mice using 849 rads for 30 min after (ip) administration of 600 mg/kg. In kind it is functional.
A short description of data set [3]: Toxic dose was determined after (ip) administration of a dose of 18.8 mg/kg in mice at 1000-rad-gamma-radiation for 30 mins. It counts as toxicity, organism-based. Set-up: dose 18.8 mg/kg. As to conditions: mouse, in vivo. In a few lines:
(§1)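 Drug-toxicity deaths were counted within the radioprotection groups: 10 female C57 B16 mice, dosed by the route stated, then given whole-body 1000-rad γ-irradiation 30 min later. Deaths attributed to compound toxicity occurred before day 5 and were scored separately from the 30-day survival count.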

Data set [4] deals with Mus musculus. Briefly: Percent survival was determined over a period of 30 days after intraperitoneal administration of a dose of 4.7 mg/kg in mice. It counts as functional. The following applies: ip, 720 h. In a few lines:
(§2)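 Female C57 B16 mice (18-20 g), groups of 10, dosed ip in water or 10-20% aqueous ethanol (sometimes with Klucel or a Tween). Whole-body 1000-rad γ-irradiation 30 min after dosing. Survival was followed over 30 days, and animals alive beyond 30 days were counted as protected. Testing was done at Walter Reed Army Institute of Research.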

Data set [5] relates to Mus musculus. Briefly: Percent survival was determined over a period of 30 days after intraperitoneal administration of a dose of 9.4 mg/kg in mice. As to conditions: ip, 720 h. In kind it is functional. In a few lines:
as §2

Data set [6] has as its system Mus musculus. Put plainly: Percent survival was determined over a period of 30 days after intraperitoneal administration of a dose of 18.8 mg/kg in mice. It counts as functional. As to conditions: ip, 720 h. In a few lines: as §2
In data set [7] the test system is Mus musculus. Put plainly: Percent survival was determined over a period of 30 days after intraperitoneal administration of a dose of 2.3 mg/kg in mice. It counts as functional. The following applies: ip, 720 h. In a few lines:
as §2

The subject of data set [8] is Mus musculus. Put plainly: Percent survival was determined over a period of 30 days after intraperitoneal administration of a dose of 1.2 mg/kg in mice. It counts as functional. As to conditions: ip, 720 h. In a few lines:
as §2

Data set [9] is described as follows: Toxic dose was determined after (ip) administration of a dose of 4.7 mg/kg in mice at 1000-rad-gamma-radiation for 30 mins. In kind it is toxicity, organism-based. Set-up: dose 4.7 mg/kg. The following applies: mouse, in vivo. In a few lines:
as §1

Data set [10] relates to Mus musculus. Briefly: Percent survival was determined over a period of 30 days after intraperitoneal administration of a dose of 0.6 mg/kg in mice. It counts as functional. The following applies: ip, 720 h. In a few lines: as §2
Data set [11] can be described thus: Toxic dose was determined after (ip) administration of a dose of 2.3 mg/kg in mice at 1000-rad-gamma-radiation for 30 mins. It counts as toxicity, organism-based. The arrangement: dose 2.3 mg/kg. As to conditions: mouse, in vivo. In a few lines: as §1
Data set [12] in a line: Toxic dose was determined after (ip) administration of a dose of 4.69 mg/kg in mice at 1000-rad-gamma-radiation for 30 mins. It counts as toxicity, organism-based. The arrangement: dose 4.69 mg/kg. The following applies: mouse, in vivo. In a few lines: as §1
Data set [13] has as its system Mus musculus. Briefly: Percent survival was determined over a period of 30 days after intraperitoneal administration of a dose of 2.34 mg/kg in mice. It counts as functional. The following applies: ip, 720 h. In a few lines: as §2
Data set [14] concerns Mus musculus. Put plainly: Percent survival was determined over a period of 30 days after intraperitoneal administration of a dose of 4.69 mg/kg in mice. In kind it is functional. The following applies: ip, 720 h. In a few lines:
as §2

In data set [15] the test system is Mus musculus. Put plainly: Percent survival was determined over a period of 30 days after intraperitoneal administration of a dose of 1.17 mg/kg in mice. In kind it is functional. The following applies: ip, 720 h. In a few lines:
as §2

A short description of data set [16]: Toxic dose was determined after (ip) administration of a dose of 9.4 mg/kg in mice at 1000-rad-gamma-radiation for 30 mins. In kind it is toxicity, organism-based. Set-up: dose 9.4 mg/kg. The following applies: mouse, in vivo. In a few lines:
as §1

Data set [17] deals with Mus musculus. Put plainly: Percent protective effect was determined in mice using 825 rads for 30 min after administration of 120 mg/kg. It counts as functional.
Data set [18] deals with Mus musculus. Put plainly: Percent survival was determined over a period of 30 days after intraperitoneal administration of a dose of 2.4 mg/kg in mice. It counts as functional. As to conditions: ip, 720 h. In a few lines: as §2
Data set [19] deals with Mus musculus. Briefly: Percent survival was determined over a period of 30 days after intraperitoneal administration of a dose of 150 mg/kg in mice. In kind it is functional. The following applies: ip, 720 h. In a few lines:
as §2

The nature of data set [20]: Toxic dose was determined after (ip) administration of a dose of 150 mg/kg in mice at 1000-rad-gamma-radiation for 30 mins. In kind it is toxicity, organism-based. Set-up: dose 150 mg/kg. The following applies: mouse, in vivo. In a few lines: as §1
For data set [21], the system named is Mus musculus. Put plainly: Percent survival was determined over a period of 30 days after intraperitoneal administration of a dose of 75 mg/kg in mice. In kind it is functional. The following applies: Mus musculus, ip, 720 h. In a few lines: as §2
Data set [22] deals with Mus musculus. Briefly: Percent survival was determined over a period of 30 days after intraperitoneal administration of a dose of 37.5 mg/kg in mice. In kind it is functional. As to conditions: ip, 720 h. In a few lines: as §2
In data set [23] the test system is Mus musculus. Put plainly: Percent survival was determined over a period of 30 days after intraperitoneal administration of a dose of 600 mg/kg in mice. It counts as functional. The following applies: ip, 720 h. In a few lines:
as §2

A short description of data set [24]: Toxic dose was determined after (ip) administration of a dose of 1200 mg/kg in mice at 1000-rad-gamma-radiation for 30 mins. The following applies: mouse, in vivo. The arrangement: dose 1200 mg/kg. It counts as toxicity, organism-based. In a few lines: as §1
Data set [25] concerns Mus musculus. Briefly: Percent survival was determined over a period of 30 days after intraperitoneal administration of a dose of 300 mg/kg in mice. It counts as functional. As to conditions: ip, 720 h. In a few lines: as §2
The nature of data set [26]: Toxic dose was determined in 10-20% ethanol by ip administration in mice. The radiation protective properties were evaluated for groups of 10 mice exposed to 849-rad-gamma-radiation 30 min after dosing. It counts as toxicity, organism-based. As to conditions: mouse, in vivo.
Data set [27] concerns Mus musculus. Put plainly: Percent survival was determined over a period of 30 days after intraperitoneal administration of a dose of 1200 mg/kg in mice. It counts as functional. As to conditions: ip, 720 h. In a few lines:
as §2

With `N#CC(C(=O)N1CCCC1)=C([S-])[S-].[K+].[K+]`, the values for the Protective effect in data set [1] and in data set [2] were 30% and 80%, respectively.

One may read the LD50 as the dose at which mortality reaches 50%. A lower LD50 goes with greater toxicity. `CS/C(=C\c1cccc[n+]1C)N1CCOCC1.[I-]` had an LD50 at 0.5 h in [3] of 50 mg/kg. Also, in data set [4], the survival at 4.7 mg/kg came out at 0%. In [5], the survival at 9.4 mg/kg is 0%. In data set [6], this compound registered a survival at 18.8 mg/kg of 0%.

`CCCCCCSC(=Cc1cccc[n+]1C)SCCCCCC.[I-]` registered a survival at 2.3 mg/kg in data set [7] of 0%. The survival at 4.7 mg/kg in data set [4] came to 0%. The compound further returned a survival at 1.2 mg/kg in [8] of 0%. Further, in data set [9], the LD50 at 0.5 h worked out at 5 mg/kg.

On to `CCCCSC(=Cc1cccc[n+]1C)SCCCC.[I-]`, for which, in data set [7], the survival at 2.3 mg/kg stood at 30%. This compound also showed a survival at 0.6 mg/kg in data set [10] of 0%. In [8], this compound came in with a survival at 1.2 mg/kg of 10%. The same compound returned an LD50 at 0.5 h in data set [11] of 3 mg/kg.

`CS/C(=C\c1ccc2ccccc2[n+]1C)N1CCCCC1.[I-]` showed an LD50 at 0.5 h in [12] of 5 mg/kg. The same compound gave a survival at 2.34 mg/kg in data set [13] of 70%. In data set [14], this compound displayed a survival at 4.69 mg/kg of 10%. Also, the survival at 1.17 mg/kg in data set [15] came out at 30%.

Consider `CSC(=Cc1cccc(C=C(SC)SC)[n+]1C)SC.[I-]`, for which the median lethal dose (LD50) at 0.5 h in data set [16] amounted to 25 mg/kg. In [7], this compound had a survival at 2.3 mg/kg of 10%. The compound further displayed a survival at 4.7 mg/kg in [4] of 10%. The same compound registered a survival at 9.4 mg/kg in [5] of 30%.

`CSC(=Cc1c2ccccc2cc[n+]1C)SC.[I-]` came in with an LD50 at 0.5 h in data set [16] of 15 mg/kg. For the same compound, the survival at 2.3 mg/kg in data set [7] came out at 0%. This compound registered a survival at 4.7 mg/kg in [4] of 0%. In [5], this compound came in with a survival at 9.4 mg/kg of 20%.

`COc1ccc2c(ccc(C=C(SC)SC)[n+]2C)c1.[I-]`: the LD50 at 0.5 h in [16] is 30 mg/kg. Also, the survival at 2.3 mg/kg in data set [7] is 0%. In data set [4], this compound displayed a survival at 4.7 mg/kg of 0%. In [5], this compound gave a survival at 9.4 mg/kg of 0%.

With `N#CC(C(=O)c1ccccc1)=C([S-])[S-].[K+].[K+]`, the Protective effect in data set [17] turned out to be 17%.

As for `CS/C(=C\c1ccc2ccccc2[n+]1C)N1CCN(CCCO)CC1.[I-]`, in data set [16], the LD50 at 0.5 h is more than 10 mg/kg. In addition, the survival at 2.3 mg/kg in data set [7] came out at 0%. Further, the survival at 4.7 mg/kg in data set [4] was 0%. In addition, the survival at 9.4 mg/kg in [5] was found to be 30%.

Compound `CCSC(=Cc1cccc[n+]1C)SCC.[I-]` displayed an LD50 at 0.5 h in data set [16] of 20 mg/kg. In addition, in data set [4], the survival at 4.7 mg/kg turned out to be 0%. The compound also displayed a survival at 9.4 mg/kg in data set [5] of 20%.

In data set [3], `CSC(=Cc1cccc(C)[n+]1C)SC.[I-]` came in with an LD50 at 0.5 h of 50 mg/kg. Besides, in data set [4], the survival at 4.7 mg/kg is 0%. Moreover, the survival at 9.4 mg/kg in [5] came to 0%. The compound further returned a survival at 18.8 mg/kg in [6] of 40%.

With `CS/C(=C\c1cccc[n+]1C)N1CCCCC1.[I-]`, the LD50 at 0.5 h in [16] was 25 mg/kg. The compound also showed a survival at 4.7 mg/kg in data set [4] of 20%. In addition, the survival at 9.4 mg/kg in data set [5] came out at 80%. Also, the survival at 2.4 mg/kg in [18] came to 30%.

`Cc1ccc2c(ccc(CC(=S)[S-])[n+]2C)c1` yielded a survival at 150 mg/kg in data set [19] of 10%. The LD50 at 0.5 h in [20] came to 225 mg/kg. This compound had a survival at 75 mg/kg in data set [21] of 20%. Also, the survival at 37.5 mg/kg in [22] was determined as 10%.

Regarding `C[n+]1c(CC(=S)[S-])cccc1CC(=S)[S-].[I-].[Na+].[Na+]`, the survival at 600 mg/kg in data set [23] worked out at 0%. The LD50 at 0.5 h in [24] and in data set [26] was more than 600 mg/kg each time. Besides, the survival at 300 mg/kg in data set [25] amounted to 0%. The same compound yielded a survival at 1200 mg/kg in data set [27] of 0%.

Source of the values: ChEMBL document CHEMBL1123594, “Antiradiation compounds. 20. 1-Methylquinolinium(and pyridinium)-2-dithioacetic acid derivatives” (J Med Chem, 1987).
